ChEMBL document CHEMBL1123947, “Design, structure-activity, and molecular modeling studies of potent renin inhibitory peptides having N-terminal Nin-For-Trp (Ftr): angiotensinogen congeners modified by P1-P1' Phe-Phe, Sta, Leu psi[CH(OH)CH2]Val or leu psi[CH2NH]Val substitutions” (J Med Chem, 1988)
Numbered stars: 1 amine (or outer) side, 2 acyl side, 3 side chain; on linkers, the order of the positions; unused ones are H or OH. Square brackets hold non-standard residues; d marks the D form. Peptide text beside a SMILES is read from it. * marks the point of attachment. ξ: configuration not given here. Sta(3ξ) = CC(C)C[C@H](N[*:1])C(O)CC(=O)[*:2]; X4 = CC(C)C[C@H](N*)C(O)C[C@H](C(N)=O)C(C)C; X5 = CC(C)C[C@@H](CN[C@H](C(N)=O)C(C)C)N*; X1 = CC(C)CC(N[*:1])C(O)CC(=O)[*:2]; X3 = CC(C)CC(N[*:1])C(O)C(=O)[*:2]; Ile(3ξ) = CCC(C)[C@H](N)C(=O)O; X2 = CC(C)CC(N*)C(O)CC(N)=O; Cbz = O=C(OCc1ccccc1)*; Boc = CC(C)(C)OC(=O)*; For = O=C*

Each molecule was assayed against T1, Renin (Homo sapiens, UniProt P00797) (assay: In vitro inhibitory activity against human plasma renin).
T1 sequence (P00797 whole entry): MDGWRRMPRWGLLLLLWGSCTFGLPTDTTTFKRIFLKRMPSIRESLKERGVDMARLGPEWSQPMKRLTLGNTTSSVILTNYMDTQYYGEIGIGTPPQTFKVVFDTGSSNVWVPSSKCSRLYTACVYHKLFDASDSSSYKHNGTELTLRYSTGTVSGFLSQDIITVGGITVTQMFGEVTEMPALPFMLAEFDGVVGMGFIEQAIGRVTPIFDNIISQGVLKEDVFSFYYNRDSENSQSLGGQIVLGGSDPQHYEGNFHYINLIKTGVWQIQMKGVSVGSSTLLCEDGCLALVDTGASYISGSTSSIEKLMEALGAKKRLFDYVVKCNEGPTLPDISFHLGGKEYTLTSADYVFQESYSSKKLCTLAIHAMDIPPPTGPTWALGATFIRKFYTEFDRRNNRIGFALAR
Format: cell-free
Outline: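 Reconstituted lyophilized human plasma with 0.1% EDTA, plus PMSF and maleate buffer (pH 6.0). Inhibitor added in 1.0% Tween 80/water vehicle. Angiotensin I generated for 90 min at 37 °C and measured by RIA.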

IC50 [nM] | SMILES
10 | CC[C@H](C)[C@H](NC(=O)[C@@H](NC[C@H](CC(C)C)NC(=O)[C@H](Cc1c[nH]cn1)NC(=O)[C@H](Cc1ccccc1)NC(=O)[C@@H]1CCCN1C(=O)[C@H](Cc1c[nH]cn1)NC(=O)[C@@H]1CCCN1)C(C)C)C(=O)N[C@@H](Cc1c[nH]cn1)C(=O)N[C@@H](CCCCN)C(=O)O
0.31 | CC(=O)N[C@@H](Cc1cn(C=O)c2ccccc12)C(=O)N1CCC[C@H]1C(=O)N[C@@H](Cc1ccccc1)C(=O)N[C@@H](Cc1c[nH]cn1)C(=O)N[C@@H](CC(C)C)C(O)C[C@H](C(N)=O)C(C)C (some centres undefined) (Ac-W(For)PFH-X4)
21 | CC(=O)N[C@@H](Cc1cn(C=O)c2ccccc12)C(=O)N1CCC[C@H]1C(=O)N[C@@H](Cc1ccccc1)C(=O)N[C@@H](Cc1c[nH]cn1)C(=O)N[C@H](CN[C@H](C(N)=O)C(C)C)CC(C)C (Ac-W(For)PFH-X5)
0.53 | CC(=O)N[C@@H](Cc1cn(C=O)c2ccccc12)C(=O)N1CCC[C@H]1C(=O)N[C@@H](Cc1ccccc1)C(=O)N[C@@H](Cc1c[nH]cn1)C(=O)NC(CC(C)C)C(O)CC(=O)N[C@H](C(N)=O)C(C)C (some centres undefined) (Ac-W(For)PFH[X1]V-NH2)
1.6 | CC[C@H](C)[C@H](NC(=O)CC(O)[C@H](CC(C)C)NC(=O)[C@H](Cc1c[nH]cn1)NC(=O)[C@H](Cc1ccccc1)NC(=O)[C@@H]1CCCN1C(=O)[C@H](Cc1c[nH]c2ccccc12)NC(C)=O)C(N)=O (some centres undefined) (Ac-WPFH[Sta(3ξ)]I-NH2)
14 | CC[C@H](C)[C@H](NC(=O)CC(O)[C@H](CC(C)C)NC(=O)[C@H](Cc1c[nH]cn1)NC(=O)[C@H](Cc1ccccc1)NC(=O)[C@@H]1CCCN1C(=O)[C@@H](Cc1cn(C=O)c2ccccc12)NC(C)=O)C(N)=O (some centres undefined)
6.8 | CC[C@H](C)[C@H](NC(=O)CC(O)[C@H](CC(C)C)NC(=O)[C@H](Cc1cnc[nH]1)NC(=O)[C@H](Cc1ccccc1)NC(=O)[C@@H]1CCCN1C(=O)[C@H](Cc1cnc[nH]1)NC(C)=O)C(N)=O (some centres undefined) (Ac-HPFH[Sta(3ξ)]I-NH2)
1 | CC[C@H](C)[C@H](NC(=O)C(O)C(CC(C)C)NC(=O)[C@H](Cc1c[nH]cn1)NC(=O)[C@H](Cc1ccccc1)NC(=O)[C@@H]1CCCN1C(=O)[C@H](CCCN=C(N)N)NC(=O)[C@H](CCCN=C(N)N)NC(=O)OCc1ccccc1)C(=O)N[C@@H](Cc1c[nH]cn1)C(=O)N[C@@H](CCCCNC(=O)OC(C)(C)C)C(=O)OC (some centres undefined) (Cbz-RRPFH[X3]IHK(Boc)-OMe)

More lines, now with the values behind:

SMILES | IC50 [nM]
CC[C@H](C)[C@H](NC(=O)CC(O)[C@H](CC(C)C)NC(=O)[C@H](Cc1cnc[nH]1)NC(=O)[C@H](Cc1ccccc1)NC(=O)[C@@H]1CCCN1C(=O)[C@H](Cc1cn(C=O)c2ccccc12)NC(C)=O)C(N)=O (some centres undefined) | 0.1
CC(=O)N[C@H](Cc1c[nH]cn1)C(=O)N1CCC[C@H]1C(=O)N[C@@H](Cc1ccccc1)C(=O)N[C@@H](Cc1ccccc1)C(=O)N[C@H](C(=O)N[C@@H](Cc1cn(C=O)c2ccccc12)C(N)=O)C(C)C | ~100000
CC(=O)N[C@@H](Cc1cn(C=O)c2ccccc12)C(=O)N1CCC[C@H]1C(=O)N[C@@H](Cc1ccccc1)C(=O)N[C@@H](Cc1c[nH]cn1)C(=O)N[C@@H](Cc1ccccc1)C(=O)N[C@@H](Cc1ccccc1)C(N)=O (Ac-W(For)PFHFF-NH2) | > 100000
CC(=O)N[C@@H](Cc1cn(C=O)c2ccccc12)C(=O)N1CCC[C@H]1C(=O)N[C@@H](Cc1ccccc1)C(=O)N[C@@H](Cc1cnc[nH]1)C(=O)N[C@@H](Cc1ccccc1)C(=O)N[C@@H](Cc1ccccc1)C(=O)N[C@H](C(N)=O)C(C)C (Ac-W(For)PFHFFV-NH2) | 2100
CC(=O)N[C@@H](Cc1cn(C=O)c2ccccc12)C(=O)NCC(=O)N[C@@H](Cc1ccccc1)C(=O)N[C@@H](Cc1cnc[nH]1)C(=O)N[C@@H](Cc1ccccc1)C(=O)N[C@@H](Cc1ccccc1)C(=O)N[C@H](C(=O)N[C@@H](Cc1cn(C=O)c2ccccc12)C(N)=O)C(C)C (Ac-W(For)GFHFFVW(For)-NH2) | > 100000
CCC(C)[C@H](NC(=O)CC(O)C(CC(C)C)NC(=O)[C@H](Cc1c[nH]cn1)NC(=O)[C@H](Cc1ccccc1)NC(=O)[C@@H]1CCCN1C=O)C(N)=O (some centres undefined) (For-PFH[X1][Ile(3ξ)]-NH2) | 31
CC(=O)N[C@@H](Cc1cnc[nH]1)C(=O)N1CCC[C@H]1C(=O)N[C@@H](Cc1ccccc1)C(=O)N[C@@H](Cc1cnc[nH]1)C(=O)N[C@@H](Cc1ccccc1)C(=O)N[C@@H](Cc1ccccc1)C(=O)N[C@H](C(=O)N[C@@H](Cc1cn(C=O)c2ccccc12)C(N)=O)C(C)C (Ac-HPFHFFVW(For)-NH2) | 8300
CC(=O)N[C@@H](Cc1cn(C=O)c2ccccc12)C(=O)N1CCC[C@H]1C(=O)N[C@@H](Cc1ccccc1)C(=O)N[C@@H](Cc1cnc[nH]1)C(=O)N[C@@H](Cc1ccccc1)C(=O)N[C@@H](Cc1ccccc1)C(=O)N[C@H](C(=O)N[C@@H](Cc1cn(C=O)c2ccccc12)C(N)=O)C(C)C | 500
CC(=O)N[C@@H](Cc1c[nH]cn1)C(=O)N[C@@H](Cc1ccccc1)C(=O)N[C@@H](Cc1cn(C=O)c2ccccc12)C(=O)N[C@@H](Cc1ccccc1)C(=O)N[C@@H](Cc1ccccc1)C(=O)N[C@H](C(=O)N[C@@H](Cc1cn(C=O)c2ccccc12)C(N)=O)C(C)C (Ac-HFW(For)FFVW(For)-NH2) | > 100000
CC(=O)N[C@H](Cc1c[nH]c2ccccc12)C(=O)N1CCC[C@H]1C(=O)N[C@@H](Cc1ccccc1)C(=O)N[C@@H](Cc1c[nH]cn1)C(=O)N[C@@H](Cc1ccccc1)C(=O)N[C@@H](Cc1ccccc1)C(=O)N[C@H](C(=O)N[C@@H](Cc1cn(C=O)c2ccccc12)C(N)=O)C(C)C | 5000
CC(=O)N[C@@H](Cc1cn(C=O)c2ccccc12)C(=O)N1CCC[C@H]1C(=O)N[C@@H](Cc1ccccc1)C(=O)N[C@@H](Cc1cnc[nH]1)C(=O)NC(CC(C)C)C(O)CC(N)=O (some centres undefined) (Ac-W(For)PFH-X2) | 3.8
CC(=O)N[C@H](Cc1cn(C=O)c2ccccc12)C(=O)N1CCC[C@H]1C(=O)N[C@@H](Cc1ccccc1)C(=O)N[C@@H](Cc1cnc[nH]1)C(=O)N[C@@H](Cc1ccccc1)C(=O)N[C@@H](Cc1ccccc1)C(=O)N[C@H](C(=O)N[C@@H](Cc1cn(C=O)c2ccccc12)C(N)=O)C(C)C | > 100000
CC[C@H](C)[C@H](NC(=O)[C@@H](C[C@H](O)[C@H](CC(C)C)NC(=O)[C@H](Cc1c[nH]cn1)N(C)C(=O)[C@H](Cc1ccccc1)NC(=O)[C@@H]1CCCN1C(=O)OC(C)(C)C)C(C)C)C(=O)NCc1ccccn1 | 0.11
CC(=O)N[C@@H](Cc1cn(C=O)c2ccccc12)C(=O)N1CCC[C@H]1C(=O)N[C@@H](Cc1ccccc1)C(=O)N[C@@H](Cc1cnc[nH]1)C(=O)NC(CC(C)C)C(O)CC(=O)N[C@H](C(=O)N[C@@H](Cc1cn(C=O)c2ccccc12)C(N)=O)C(C)C (some centres undefined) (Ac-W(For)PFH[X1]VW(For)-NH2) | 0.38

The molecules below were run against Renin (Sus scrofa) (assay: In vitro inhibitory activity towards porcine kidney renin).

IC50 [nM] | SMILES
200 | CC(C)CC(NC(=O)[C@H](Cc1c[nH]cn1)NC(=O)[C@H](Cc1ccccc1)NC(=O)[C@@H]1CCCN1)C(O)CC(=O)N[C@@H](CC(C)C)C(=O)N[C@@H](Cc1ccccc1)C(N)=O (some centres undefined) (H-PFH[X1]LF-NH2)
370000 | CC(C)CC(NC(=O)[C@@H](N)Cc1cnc[nH]1)C(O)CC(=O)N[C@@H](CC(C)C)C(=O)N[C@@H](Cc1ccccc1)C(N)=O (some centres undefined)
